ChEMBL document CHEMBL3243988, “Quantitative structure-activity relationships in 2,5-bis(1-aziridinyl)-p-benzoquinone derivatives against leukemia L-1210” (1979)
Calls of active or inactive are those of the source. No cut-off for these calls is given here.

Tests used:
Format in all cases: functional
[1] = system: L1210; experiment: Antileukemic activity against mouse L1210 cells allografted in BDF1 mouse assessed as concentration required to give maximum increase in life span administered for 1 day
In short: (§1)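 Single-injection schedule: BDF1 mice received 10⁵ L-1210 cells i.p. and one dose on day 1 only, with compound dissolved in DMSO and made up in sterile saline. Survival was compared with controls. MED is the dose yielding 40% ILS; OD is the dose yielding maximal ILS.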

[2] = system: L1210; experiment: Chemotherapeutic index, ratio of antileukemic activity against mouse L1210 cells allografted in BDF1 mouse assessed as concentration required to give maximum increase in life span administered as continuous injection to antileukemic activity against mouse L1210 cells allografted in BDF1 mouse assessed as concentration required to increase 40% life span administered as continuous injection
In short: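 Chemotherapeutic index was taken as OD/MED on the chronic schedule (QD days 1-12) in BDF1 mice bearing 10⁵ i.p.-inoculated L-1210 cells. OD is the dose giving maximum increase in life span; MED is the dose giving 40% ILS versus controls. Compounds were given in DMSO diluted with saline.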

[3] = system: L1210; experiment: Antileukemic activity against mouse L1210 cells allografted in BDF1 mouse assessed as concentration required to increase 40% life span administered as continuous injection; settings: read-out: MED
In short: (§2)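 Chronic schedule: 10⁵ L-1210 cells given i.p. to BDF1 mice, then treatment once daily on days 1-12 with compound in DMSO diluted with sterile saline. Life span was compared with controls. MED is the dose giving 40% increase in life span; OD is the dose giving maximum ILS.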

[4] = system: L1210; experiment: Antileukemic activity against mouse L1210 cells allografted in BDF1 mouse assessed as concentration required to give maximum increase in life span administered as continuous injection; in short: as §2
[5] = system: L1210; experiment: Antileukemic activity against mouse L1210 cells allografted in BDF1 mouse assessed as concentration required to increase 40% life span administered as qd for 12 days; in short: as §2
[6] = system: L1210; experiment: Antileukemic activity against mouse L1210 cells allografted in BDF1 mouse
In short: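 BDF1 mice inoculated intraperitoneally with 10⁵ L-1210 cells. Compounds were dissolved in dimethyl sulfoxide and diluted with sterile physiological saline for injection. Dosing was either chronic (QD days 1-12) or a single injection on day 1. Read-out was increase in life span (ILS) relative to untreated controls.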

[7] = system: L1210; experiment: Antileukemic activity against mouse L1210 cells allografted in BDF1 mouse assessed as concentration required to increase 40% life span administered for 1 day; in short: as §1

## CC1=C(N2CC2)C(=O)C(CCCc2ccccc2)=C(N2CC2)C1=O
[1]
  log(1/C): 3.6

## CCC(COC(N)=O)C1=C(N2CC2)C(=O)C(C)=C(N2CC2)C1=O (stereo unspecified)
[1]
  log(1/C): 5.2

## O=C1C=C(N2CC2)C(=O)C(N2CC2)=C1N1CC1 [TRIAZIQUONE]
[2]
  TI: 1.8
[3]
  minimal effective dose: 0.082 mg/kg
[4]
  Activity: 0.15 mg/kg

## COC(CO)C1=C(N2CC2)C(=O)C(C)=C(N2CC2)C1=O (stereo unspecified)
[5]
  log(1/C): 6.9

## COC(COC(N)=O)C1=C(N2CC2)C(=O)C(C)=C(N2CC2)C1=O (stereo unspecified) [CARBOQUONE]
[2]
  TI: 5.4
[3]
  minimal effective dose: 0.13 mg/kg
[4]
  Activity: 0.7 mg/kg

## COC(CO)C1=C(N2CC2)C(=O)C(C(CO)OC)=C(N2CC2)C1=O (stereo unspecified)
[6]
  Activity: Active

## O=C1C(CCO)=C(N2CC2)C(=O)C(CCO)=C1N1CC1
[1]
  log(1/C): 5.6

## COC(CO[C@@H]1O[C@H](COC(C)=O)[C@@H](OC(C)=O)[C@H](OC(C)=O)[C@H]1OC(C)=O)C1=C(N2CC2)C(=O)C(C)=C(N2CC2)C1=O (stereo partly specified)
[6]
  Activity: Active

## CC1=C(N2CC2)C(=O)C(CCC(=O)N(C)C)=C(N2CC2)C1=O
[7]
  log(1/C): 5.09
[1]
  log(1/C): 4.84

## CCOC(COC(N)=O)C1=C(N2CC2)C(=O)C(CC)=C(N2CC2)C1=O (stereo unspecified)
[7]
  log(1/C): 5.4

## COC(COC(N)=O)C1=C(N2CC2)C(=O)C(C(COC(N)=O)OC)=C(N2CC2)C1=O (stereo unspecified)
[6]
  Activity: Active

## CO[C@@]12[C@H](COC(N)=O)C3=C(C(=O)C(C)=C(N)C3=O)N1C[C@@H]1N[C@@H]12 [MITOMYCIN]
[2]
  TI: 2.2
[3]
  minimal effective dose: 0.9 mg/kg
[4]
  Activity: 2 mg/kg

## CCCC1=C(N2CC2)C(=O)C(CCOC(N)=O)=C(N2CC2)C1=O
[7]
  log(1/C): 4.9

## CC1=C(N2CC2)C(=O)C(C(C)C)=C(N2CC2)C1=O
[5]
  log(1/C): 5.6
